Test results published in ChEMBL document CHEMBL5365533, “DNA major versus minor groove occupancy of monomeric and dimeric crystal violet derivatives. Toward structural correlations” (Bioorg Med Chem, 2023).
The source made the active and inactive calls. No cut-off for these calls is given here.

Key:
[1] = Displacement of Ethidium bromide from G5C5 (5'-AAAGGGGG-CCCCCTTT-3') DNA (unknown origin)/EtBr complex assessed as decrease in initial absorbance of DNA by crystal violet staining based analysis
[2] = tested on: DNA; assay: Displacement of Ethidium bromide from (AT)5 (5'-GGGATATA-TATATCCC-3') DNA (unknown origin)/EtBr complex assessed as decrease in initial absorbance of DNA by crystal violet staining based analysis; format: nucleic-acid assay
[3] = Binding affinity to DDD hairpin DNA (unknown origin) assessed as binding constant at 100 uM by ITC analysis
Procedure, shortened: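 Isothermal titration calorimetry of DDD hairpin (10 μM in cell) titrated with ligand (100 μM in syringe), 10 mM Tris-HCl pH 7.0, 30 °C; 25 injections of 10 μL. Heats of dilution subtracted; single-site binding model fitted; K averaged from triplicate experiments.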

[4] = tested on: Calf thymus DNA; assay: Ratio of Kapp for displacement of ethidium bromide from calf thymus DNA/EtBr complex to Kapp for displacement of ethidium bromide from calf thymus DNA/EtBr in presence of methyl green; format: nucleic-acid assay; settings: Bos taurus
Procedure, shortened: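 Fluorescence titration of CT DNA (1.0 μM/bp) plus ethidium (0.5 μM), with or without netropsin or methyl green (0.5 μM each), against increasing ligand in 10 mM Tris-HCl pH 7.0. Excitation 520 nm, emission 590 nm, read after 3 min equilibration. C50 is the concentration giving 50% fluorescence loss; Kapp = 9.5×10^6 M⁻¹ × C_ethidium/C50.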

[5] = tested on: Calf thymus DNA; assay: Binding affinity to calf thymus DNA assessed as change in melting temperature by UV thermal denaturation assay; format: nucleic-acid assay; settings: Bos taurus
Procedure, shortened: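 CT DNA in 10 mM Tris-HCl pH 7.0 at a DNA:ligand ratio of 30:1, in 1 cm quartz cuvettes. Absorbance read every 2 °C from 25 to 95 °C, heating at 1 °C/min. Tm taken from first-derivative plots.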

[6] = tested on: DNA; assay: Displacement of Ethidium bromide from A5T5 (5'-GGGAAAAATTTTTCCCCC-3') DNA (unknown origin)/EtBr complex assessed as decrease in initial absorbance of DNA by crystal violet staining based analysis; format: nucleic-acid assay
[7] = tested on: AT rich DNA; assay: Displacement of Ethidium bromide from AT3 (5'-ATATAT-3') hairpin DNA (unknown origin)/EtBr complex assessed as decrease in initial absorbance of DNA by crystal violet staining based analysis; format: nucleic-acid assay
[8] = tested on: Calf thymus DNA; assay: Binding affinity to calf thymus DNA in Tris-HCl buffer at pH 7.0 assessed as change in enthalpy at 100 uM by isothermal titration […] analysis; format: nucleic-acid assay; settings: Bos taurus
Procedure, shortened: (§1)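 ITC of CT DNA (100 μM/bp in cell) titrated with ligand (100 μM in syringe), 10 mM Tris-HCl pH 7.0; 25 injections of 10 μL at 30 °C, or for one ligand 50 injections of 5 μL at 27 °C. Buffer-into-DNA heats subtracted; single-site model gives K, N, ΔH and ΔS.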

[9] = tested on: Calf thymus DNA; assay: Binding affinity to calf thymus DNA in Tris-HCl buffer at pH 5.0 assessed as dye aggregation in the DNA groove at 310nm at 1 mM incubated for 5 mins by UV spectra analysis; format: nucleic-acid assay; settings: Bos taurus
Procedure, shortened: (§2)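 CT DNA (80 μM/bp) in 10 mM Tris-HCl pH 5.0 received small aliquots of ligand from a 1 mM stock; incubated 5 min at 20 °C. CD (average of three scans) and UV spectra recorded 215–350 nm in 0.5 nm increments under identical conditions.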

[10] = Displacement of Ethidium bromide from STAT6 (5'-TCCTAG-3') hairpin DNA (unknown origin)/EtBr complex assessed as binding constant by crystal violet staining based analysis
[11] = tested on: Calf thymus DNA; assay: Binding affinity to calf thymus DNA assessed as bathochromic shift by UV spectroscopic analysis; format: nucleic-acid assay; settings: Bos taurus
Procedure, shortened: (§3)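 UV titration in 10 mM Tris-HCl pH 7.0 with ligand fixed at 5.0 μM and CT DNA:ligand ratios of 0:1, 1:1, 2:1, 5:1, 10:1 and 30:1.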

[12] = tested on: AT rich DNA; assay: Displacement of Ethidium bromide from AT3 (5'-ATATAT-3') hairpin DNA (unknown origin)/EtBr complex assessed as binding constant by crystal violet staining based analysis; format: nucleic-acid assay
[13] = Displacement of Ethidium bromide from DDD (5-CGAATT-3') hairpin DNA (unknown origin)/EtBr complex assessed as decrease in initial absorbance of DNA by crystal violet staining based analysis
[14] = tested on: Calf thymus DNA; assay: Binding affinity to calf thymus DNA in Tris-HCl buffer at pH 5.0 assessed as dye aggregation in the DNA groove at 337nm at 1 mM incubated for 5 mins by UV spectra analysis; format: nucleic-acid assay; settings: Bos taurus; procedure, shortened: as §2
[15] = Displacement of Ethidium bromide from NFAT1 (5-GAAAAA-3') hairpin DNA (unknown origin)/EtBr complex assessed as decrease in initial absorbance of DNA by crystal violet staining based analysis
[16] = Displacement of Ethidium bromide from cMyc (5'-CACGTG-3') hairpin DNA (unknown origin)/EtBr complex assessed as decrease in initial absorbance of DNA by crystal violet staining based analysis
[17] = tested on: Calf thymus DNA; assay: Binding affinity to calf thymus DNA in Tris-HCl buffer at pH 7.0 assessed as differential groove occupancy at 100 uM by ITC analysis; format: nucleic-acid assay; settings: Bos taurus; procedure, shortened: as §1
[18] = tested on: Calf thymus DNA; assay: Binding affinity to calf thymus DNA in Tris-HCl buffer at pH 7.0 assessed as decrease in viscosity incubated for 30 mins by Ostwald viscometer analysis; format: nucleic-acid assay; settings: Bos taurus
Procedure, shortened: (§4)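 Ostwald viscometer at 23.0 ± 1 °C. CT DNA held at 300 μM/bp in 10 mM Tris-HCl pH 7.0 with ligand or ethidium at 0–26 μM, incubated 30 min before timing flow. (η/η0)^1/3 plotted against [ligand]/[DNA]; three replicates, SD shown.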

[19] = Displacement of Ethidium bromide from cMyc (5'-CACGTG-3') hairpin DNA (unknown origin)/EtBr complex assessed as binding constant by crystal violet staining based analysis
[20] = Displacement of Ethidium bromide from STAT6 (5'-TCCTAG-3') hairpin DNA (unknown origin)/EtBr complex assessed as decrease in initial absorbance of DNA by crystal violet staining based analysis
[21] = tested on: Calf thymus DNA; assay: Binding affinity to calf thymus DNA assessed as hypochromic shift by UV spectroscopic analysis; format: nucleic-acid assay; settings: Bos taurus; procedure, shortened: as §3
[22] = Displacement of Ethidium bromide from NFAT1 (5-GAAAAA-3') hairpin DNA (unknown origin)/EtBr complex assessed as binding constant by crystal violet staining based analysis
[23] = tested on: Calf thymus DNA; assay: Binding affinity to calf thymus DNA in Tris-HCl buffer at pH 7.0 assessed as change in entropy at 100 uM by isothermal titration […] analysis; format: nucleic-acid assay; settings: Bos taurus; procedure, shortened: as §1
[24] = Displacement of Ethidium bromide from G6 (5'-GGGGGG-3') hairpin DNA (unknown origin)/EtBr complex assessed as decrease in initial absorbance of DNA by crystal violet staining based analysis
[25] = Binding affinity to DDD (5-CGAATT-3') hairpin DNA (unknown origin) assessed as binding constant by isothermal titration calorimetry
[26] = tested on: Calf thymus DNA; assay: Binding affinity to calf thymus DNA in Tris-HCl buffer at pH 7.0 assessed as lengthening of DNA from intercalation of drug incubated for 30 mins by Ostwald viscometer analysis; format: nucleic-acid assay; settings: Bos taurus; procedure, shortened: as §4
[27] = tested on: Calf thymus DNA; assay: Binding affinity to calf thymus DNA in Tris-HCl buffer at pH 7.0 assessed as rigidification of DNA from intercalation of drug incubated for 30 mins by Ostwald viscometer analysis; format: nucleic-acid assay; settings: Bos taurus; procedure, shortened: as §4
[28] = tested on: Calf thymus DNA; assay: Binding affinity to calf thymus DNA in Tris-HCl buffer at pH 7.0 assessed as minimal change in viscosity incubated for 30 mins by Ostwald viscometer analysis; format: nucleic-acid assay; settings: Bos taurus; procedure, shortened: as §4
[29] = target: DNA; assay: Binding affinity to pUC-19 plasmid DNA (unknown origin) assessed as DNA cleavage incubated for 30 mins in presence of BamHI restriction enzyme by ethidium bromide staining based agarose gel electrophoresis analysis; format: nucleic-acid assay
Procedure, shortened: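 pUC-19 linearized with AlwNI (37 °C, 30 min), enzyme heat-killed at 80 °C for 20 min, then incubated with varying ligand concentrations. BamHI digestion for 30 min at 37 °C. Run on 1% agarose containing ethidium bromide, 120 V for 40 min; visualized by UV transillumination.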

[30] = Binding affinity to DDD hairpin DNA (unknown origin) in Tris-HCl buffer at pH 5.0 assessed as reduction in base stacking band formation at 280nm at 1 mM incubated for 5 mins by CD spectra analysis
Procedure, shortened: (§5)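 Ligand (1 mM stock) added in small aliquots to DDD hairpin (8.8 μM) in 10 mM Tris-HCl pH 5.0; mixed by inversion and incubated 5 min at 20 °C. CD recorded 215–350 nm in 0.5 nm steps as the average of three scans.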

[31] = Binding affinity to DDD hairpin DNA (unknown origin) in Tris-HCl buffer at pH 5.0 assessed as negative induced CD bands formation at 310nm at 1 mM incubated for 5 mins by CD spectra analysis; procedure, shortened: as §5
[32] = Binding affinity to DDD hairpin DNA (unknown origin) in Tris-HCl buffer at pH 5.0 assessed as negligible changes in helicity band formation at 245nm at 1 mM incubated for 5 mins by CD spectra analysis; procedure, shortened: as §5

## CN(C)c1ccc(C(=C2C=CC(=[N+](C)C)C=C2)c2ccc(N(C)C)c(-c3ccccc3)c2)cc1
[1]
  C50: 2.99 µM
[2]
  C50: 2.75 µM
[3]
  K: 96.4 10^5/M
[4]
  Ratio: 2.3
[5]
  ΔTm: 6.2 °C
[6]
  C50: 2.61 µM

## CN(C)c1ccc(C(=C2C=CC(=[N+](C)C)C=C2)c2ccc(OCc3ccccc3COc3ccc(C(=C4C=CC(=[N+](C)C)C=C4)c4ccc(N(C)C)cc4)cc3)cc2)cc1
[7]
  C50: 2.08 µM
[8]
  deltaH: -44.7 kcal/mol
[9]
  Activity: Active
[10]
  K: 1.32 10^5/M
[11]
  Activity: Active
[12]
  K: 1.3 10^5/M
[3]
  K: 20.5 10^5/M
[13]
  C50: 1.57 µM
[14]
  Activity: Active
[15]
  C50: 2.64 µM
[16]
  C50: 1.56 µM
[17]
  Activity: Active
[18]
  Activity: Dose-Dependent Effect
[19]
  K: 5.06e+06 M⁻¹
[5]
  ΔTm: 0.9 °C
[20]
  C50: 1.09 µM
[21]
  Activity: Active
[22]
  K: 29.1 10^5/M
[23]
  deltaS: -0.12 kcal/mol
[24]
  C50: 1 µM
[25]
  K: 20.5 10^5/M

## CN(C)c1ccc(C(=C2C=CC(=[N+](C)C)C=C2)c2ccccc2-c2ccccc2-c2ccccc2C(=C2C=CC(=[N+](C)C)C=C2)c2ccc(N(C)C)cc2)cc1
[7]
  C50: 1.11 µM
[26]
  Activity: Active
[10]
  K: 1.8 10^5/M
[11]
  Activity: Active
[12]
  K: 0.32 10^5/M
[3]
  K: 21.1 10^5/M
[13]
  C50: 0.54 µM
[27]
  Activity: Active
[28]
  Activity: Dose-Dependent Effect
[29]
  IC50: 67 µM
[15]
  C50: 0.69 µM
[16]
  C50: 0.57 µM
[19]
  K: 114000 M⁻¹
[5]
  ΔTm: 3.6 °C
[20]
  C50: 0.56 µM
[21]
  Activity: Active
[22]
  K: 1.14 10^5/M
[24]
  C50: 0.51 µM
[25]
  K: 21.1 10^5/M

## CN(C)c1ccc(C(=C2C=CC(=[N+](C)C)C=C2)c2ccc(-c3cc4c(cc3-c3ccc(C(=C5C=CC(=[N+](C)C)C=C5)c5ccc(N(C)C)cc5)cc3)OCO4)cc2)cc1
[7]
  C50: 1.36 µM
[3]
  K: 2.4 10^5/M
[13]
  C50: 1.47 µM
[15]
  C50: 1.23 µM
[16]
  C50: 1.42 µM
[5]
  ΔTm: 2.6 °C
[20]
  C50: 1.32 µM
[24]
  C50: 1.25 µM

## CN(C)c1ccc(C(=C2C=CC(=[N+](C)C)C=C2)c2ccc(/C=C/c3cc4c(cc3/C=C/c3ccc(C(=C5C=CC(=[N+](C)C)C=C5)c5ccc(N(C)C)cc5)cc3)OCO4)cc2)cc1
[7]
  C50: 1.21 µM
[8]
  deltaH: 85.8 kcal/mol
[30]
  Activity: Active
[31]
  Activity: Active
[10]
  K: 2.22 10^5/M
[11]
  Activity: Active
[12]
  K: 5.79 10^5/M
[3]
  K: 7.5 10^5/M
[13]
  C50: 0.78 µM
[29]
  IC50: 5.4 µM
[15]
  C50: 1.27 µM
[16]
  C50: 1.8 µM
[17]
  Activity: Active
[4]
  Ratio: > 8
[18]
  Activity: Dose-Dependent Effect
[19]
  K: 32000 M⁻¹
[5]
  ΔTm: 3.3 °C
[20]
  C50: 1.12 µM
[21]
  Activity: Active
[22]
  K: 49.8 10^5/M
[32]
  Activity: Active
[23]
  deltaS: 0.316 kcal/mol
[24]
  C50: 1.1 µM
[25]
  K: 7.54 10^5/M
